The text below walks through data of ChEMBL document CHEMBL1255483, “Intra- and extracellular activities of dicloxacillin against Staphylococcus aureus in vivo and in vitro” (Antimicrob Agents Chemother, 2010).

Series [1] deals with Staphylococcus aureus. As to the kind of experiment: Antimicrobial activity against Staphylococcus aureus ATCC 25923 by broth microdilution method at pH 7.4. (In general: Broth dilution looks for growth in wells or tubes with falling amounts of substance.)
Series [2] deals with Staphylococcus aureus. Nature of the series: Bactericidal activity against Staphylococcus aureus ATCC 25923 assessed as log reduction in bacterial count at 100 times MIC after 5 hrs by time-kill assay. The format is functional. The gist of the method: (§1)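 Broth time-kill: MSSA at 10⁶ CFU/ml exposed to a wide range of dicloxacillin concentrations. CFU counted after 5 and 24 h and expressed as change in log₁₀ CFU/ml from time zero. Multiples refer to the MIC by CLSI microdilution at pH 7.4. n = 3.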

Series [3] is described as follows: Ratio of fAUC (24 hrs) in NMRI mouse at 120 mg/kg administered every 3 hrs to MIC for Staphylococcus aureus E19977. Type of series: functional. The gist of the method:
(§2)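 Free-drug AUC24/MIC was modelled for repeated subcutaneous regimens. Single-dose NMRI plasma concentration-time curves were combined with the best-fitting square-root expression for the concentration-dependent free fraction. The result was divided by the E19977 MIC.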

Series [4] in a line: Ratio of fAUC (24 hrs) in NMRI mouse at 300 mg/kg administered every 12 hrs to MIC for Staphylococcus aureus E19977. Type of series: functional. The gist of the method: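 Modeled free AUC over 24 h divided by the MIC, not measured directly. Single subcutaneous DCX doses were given to NMRI mice, and plasma was assayed by S. lutea bioassay. Noncompartmental analysis used trapezoidal mean points plus a fitted monoexponential extrapolated to 24 h. Free fraction came from a square-root fit to plasma ultrafiltration binding (10–400 mg/liter spike, 1 h, 37°C). The MIC was measured by broth microdilution at pH 7.4.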

Series [5] relates to Staphylococcus aureus. As to the kind of experiment: Bacteriostatic activity against Staphylococcus aureus ATCC 25923 after 24 hrs. The format is functional. The gist of the method: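 Extracellular broth time- and concentration-kill test. The inoculum was ~10⁶ CFU/ml, exposed to a wide range of DCX concentrations, with CFU counted after 5 and 24 h. The read-out was Δlog CFU/ml versus time zero (mean ± SD, n = 3). A sigmoidal fit with slope 1 gave Emax and EC50. Cstatic was read by graphical interpolation as the concentration giving no change from the inoculum.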

Series [6] can be described thus: fT>MIC in Staphylococcus aureus E19977 infected NMRI mouse at 300 mg/kg administered every 12 hrs. The format is functional. Put shortly:
(§3)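 Calculated percentage of 24 h at steady state that free plasma DCX exceeds the strain MIC (microdilution, pH 7.4). Concentrations were simulated from single subcutaneous dose plasma curves in NMRI mice (S. lutea bioassay), adjusted with a square-root model of concentration-dependent free fraction from ultrafiltration. The regimen was dosed subcutaneously in mice infected intraperitoneally with 10^7.4 CFU, and peritoneal CFU were read after 24 h of therapy.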

Series [7] concerns Staphylococcus aureus. As to the kind of experiment: Bactericidal activity against Staphylococcus aureus ATCC 25923 assessed as log reduction in bacterial count at MIC after 5 hrs by time-kill assay. Type of series: functional. Put shortly: as §1
A short description of series [8]: fT>MIC in Staphylococcus aureus E19977 infected NMRI mouse at 200 mg/kg administered every 4 hrs. The format is functional. Put shortly: as §3
Series [9] in a line: Ratio of fCmax in NMRI mouse at 76 mg/kg administered every 2 hrs to MIC for Staphylococcus aureus E19977. Type of series: functional. The gist of the method:
(§4)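 Free Cmax/MIC was modelled, not measured. Single-dose subcutaneous plasma curves from NMRI mice were projected to the multiple-dose regimens. Free fraction came from a square-root fit of unbound fraction versus total concentration. Binding was measured by ultrafiltration of mouse plasma spiked with 10–400 mg/liter and held 1 h at 37°C. MIC was for strain E19977.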

Series [10] relates to Staphylococcus aureus. Nature of the series: Bactericidal activity against Staphylococcus aureus E19977 assessed as log reduction in bacterial count at 100 times MIC after 24 hrs by time-kill assay. Type of series: functional. Put shortly: as §1
A short description of series [11]: Ratio of fCmax in NMRI mouse at 340 mg/kg administered every 24 hrs to MIC for Staphylococcus aureus E19977.
The nature of series [12]: fT>MIC in Staphylococcus aureus E19977 infected NMRI mouse at 200 mg/kg administered every 6 hrs. Type of series: functional. The gist of the method: as §3
The test system of series [13] is Staphylococcus aureus. As to the kind of experiment: Bactericidal activity against Staphylococcus aureus ATCC 25923 infected in human THP-1 cells assessed as log change in bacterial count after 24 hrs. Type of series: functional. The gist of the method:
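Human THP-1 macrophages were infected with opsonized S. aureus at 4 bacteria per macrophage for 45 min. Non-phagocytized bacteria were removed by washing and a brief incubation in PBS with gentamicin 50 mg/liter. Cells were then incubated up to 24 h with DCX over a wide range of extracellular concentrations. The read-out was Δlog CFU per mg cell protein versus time zero (n = 3), with sigmoidal fitting and Cstatic by interpolation.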

For series [14], the system named is Staphylococcus aureus. Nature of the series: Bactericidal activity against Staphylococcus aureus E19977 assessed as log reduction in bacterial count at 100 times MIC after 5 hrs by time-kill assay. The format is functional. The gist of the method: as §1
For series [15], the system named is Staphylococcus aureus. Nature of the series: Bactericidal activity against Staphylococcus aureus E19977 infected in human THP1 cells assessed as log reduction in bacterial count at 100 times MIC after 24 hrs by time-kill assay. Type of series: functional, THP-1. Put shortly:
(§5)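 Intracellular model in THP-1 macrophages: opsonized S. aureus was added at 4 bacteria per macrophage for 45 min. Non-phagocytized bacteria were removed by washing and brief PBS incubation with gentamicin (50 mg/liter). Cells were then incubated up to 24 h with a wide range of extracellular dicloxacillin concentrations. Result is change in log₁₀ CFU per mg cell protein from time zero. n = 3.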

A short description of series [16]: AUC (24 hrs) in NMRI mouse at 30 mg/kg, sc. The format is ADME, organism-based. More on the design: time < 24 hr, dose 30 mg/kg, route subcutaneous. The note with it: plasma. The gist of the method: (§6)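 Single subcutaneous DCX doses given to NMRI mice. Blood was collected into EDTA tubes, and plasma drug was assayed by microbiological bioassay with S. lutea ATCC 9391 (detection limit 1.5 mg/liter, linear to 100 mg/liter). Values came from noncompartmental analysis. Terminal half-life was fitted monoexponentially to the last four time points. AUC24 combined the trapezoidal rule over mean points with exact integration of the fitted curve extrapolated to 24 h.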

Series [17] is described as follows: Ratio of fCmax in NMRI mouse at 80 mg/kg to MIC for Staphylococcus aureus E19977.
A short description of series [18]: fT>MIC in Staphylococcus aureus E19977 infected NMRI mouse at 160 mg/kg administered every 3 hrs. Type of series: functional. The gist of the method: as §3
Series [19] is filed under the species Mus musculus. As to the kind of experiment: Protein binding in NMRI mouse at 60 mg/l by ultrafiltration. The format is ADME, organism-based. The settings on record: in vivo. Put shortly:
(§7)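 Plasma binding was measured by ultrafiltration. EDTA blood from healthy mice, or from NMRI mice infected intraperitoneally for 6 h with E19977, was spiked with DCX at 10–400 mg/liter, with PBS controls. Samples were held 1 h at 37°C, then centrifuged through 30-kDa filters at 3,000 × g for 8 min at 37°C. Total and filtrate drug were measured by S. lutea bioassay.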

Series [20] can be described thus: Ratio of fAUC (24 hrs) in NMRI mouse at 120 mg/kg administered every 24 hrs to MIC for Staphylococcus aureus E19977. Type of series: functional. Put shortly: as §2
A short description of series [21]: Half-life in NMRI mouse at 60 mg/kg, sc. The format is ADME, organism-based. More on the design: dose 60 mg/kg, route subcutaneous. The note with it: in vivo. Put shortly:
as §6

A short description of series [22]: Ratio of fCmax in NMRI mouse at 300 mg/kg administered every 12 hrs to MIC for Staphylococcus aureus E19977. Type of series: functional. Put shortly:
as §4

Series [23] is filed under the species Mus musculus. As to the kind of experiment: Protein binding in NMRI mouse at 400 mg/l by ultrafiltration. The format is ADME, organism-based. The note with it: in vivo. The gist of the method: as §7
In series [24] the test system is Staphylococcus aureus. As to the kind of experiment: Antimicrobial activity against Staphylococcus aureus E19977 infected in human THP1 cells assessed as log reduction in bacterial count at MIC after 24 hrs by time-kill assay. Type of series: functional, THP-1. Put shortly:
as §5

Values after ≈ are worked out from the molar mass of the structure shown.

The MIC is the smallest concentration in the dilution series that meets the test's criterion for growth inhibition. High values mean weaker potency, low ones greater potency. Usually AUC stands for concentration integrated over time. Higher therefore signals high exposure. By half-life is commonly meant the time in which the quantity being followed falls by half. On to `Cc1onc(-c2c(Cl)cccc2Cl)c1C(=O)N[C@@H]1C(=O)N2[C@@H]1SC(C)(C)[C@@H]2C(=O)O` [DICLOXACILLIN], for which the MIC with Staphylococcus aureus [1] amounted to 0.125 µg/mL (≈ 0.266 µM). Besides, the FC is given as under 1 with Staphylococcus aureus [2]; under 1 in the series with Staphylococcus aureus [7]; 3 with Staphylococcus aureus [10]; under 1 in the series on Staphylococcus aureus [14]; under 1 in the series with Staphylococcus aureus [15]; 1 in the series on Staphylococcus aureus [24]. Besides, the figures for the fAUC/MIC in series [3], in series [4] and in [20] were 350.73 h, 439.15 h and 43.95 h, respectively. Also, the Activity was determined as 0.07 mg/L in the series with Staphylococcus aureus [5], 89.5% in the series listed under Mus musculus [19] and 83.7% in the series listed under Mus musculus [23]. Moreover, the “fT>MIC” value in [6] amounted to 35.28%; in series [8], 86.25%; in series [12], 57.5%; in series [18], 96.11%. The Ratio turned out to be 28.18 in series [9], 233.35 in series [11], 30.64 in series [17] and 196.76 in series [22]. The Emax in the series with Staphylococcus aureus [13] is recorded as -1.19 deltalog10CFU/ml. For the same molecule, in series [16], the AUC at 24 h turned out to be 21400 ng·h/mL. In [21], the half-life turned out to be 25 min.
